Test results published in ChEMBL document CHEMBL4725352, “Identification of New Nitric Oxide-Donating Peptides with Dual Biofilm Eradication and Antibacterial Activities for Intervention of Device-Related Infections” (J Med Chem, 2020).
The source made the active and inactive calls. The rule behind the calls is not given here. Where a SMILES comes first, the peptide text is derived from it. The star is where a group is joined. X1 = COC(=O)[C@H](Cc1ccc(Oc2no[n+]([O-])c2S(=O)(=O)c2ccccc2)cc1)NC(=O)CCCc1cn(CC(=O)*)nn1

Legend:
[1] = test system: Staphylococcus aureus; test: Antibiofilm activity against Staphylococcus aureus ATCC 6538 assessed as inhibition of biofilm formation at 100 uM incubated for 12 hrs by crystal violet staining assay relative to control; type: functional
How it was run: (§1)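 Bacterial culture (10⁸ cfu/mL) grown 24 h in 96-well plates, then washed 3× with saline. Wells were incubated 12 h with test compound in TSB. Biofilm was fixed with methanol 15 min and stained with 1% crystal violet 5 min at room temperature. Dye was solubilized in ethanol for 30 min at 37 °C and OD read at 600 nm. Compared with vehicle control; mean ± S.D., n = 3.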

[2] = test system: Staphylococcus aureus; test: Antibiofilm activity against Staphylococcus aureus ATCC 6538 assessed as inhibition of biofilm formation at 100 uM incubated for 12 hrs in presence of NO scavenger PTIO by crystal violet staining assay relative to control; type: functional, organism-based
[3] = test system: Cell membrane; test: Induction of cell membrane rupture in Staphylococcus aureus ATCC 6538 assessed as induction of cell content spillage at 200 uM incubated for 60 mins by scanning electron microscopy
How it was run: (§2)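 Bacteria incubated in TSB alone or TSB with compound at 200 µM for 60 min. Cells were pelleted, fixed in 4% paraformaldehyde, dropped onto silicon slices, gold-sputtered and imaged by cold field emission SEM.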

[4] = test system: Escherichia coli; test: Induction of NO release in Escherichia coli ATCC 8099 at 10 uM incubated for 4 hrs by Griess assay; type: functional, organism-based
How it was run: (§3)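 Bacteria (10⁸ cfu/mL in saline) incubated with compound at 10 µM for 4 h at 37 °C, 5% CO₂. Cells were centrifuged and lysed, and the lysate centrifuged at 10,000 g for 5 min. Nitrite in the supernatant was measured by Griess reagent at 540 nm against a NaNO₂ standard curve.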

[5] = test system: Escherichia coli; test: Antibiofilm activity against Escherichia coli ATCC 8099 assessed as inhibition of biofilm formation at 100 uM incubated for 12 hrs in presence of NO scavenger PTIO by crystal violet staining assay relative to control; type: functional, organism-based
[6] = test system: Cell membrane; test: Induction of cell membrane rupture in Staphylococcus aureus ATCC 6538 at 200 uM incubated for 60 mins by scanning electron microscopy; how it was run: as §2
[7] = test system: Staphylococcus aureus; test: Antibiofilm activity against Staphylococcus aureus ATCC 6538 infected in mouse assessed as reduction in bacterial infection by measuring colony counts at 0.25 umol/kg, sc administered every 12 hrs for 3 days by plate colony counting assay (reference value: 6.40 +/- 0.28); type: functional; details: dose 0.25 µmol/kg
[8] = Toxicity in rat assessed as effect on blood as effect on blood pressure at 0.172 umol/kg, sc measured after 6 hrs post dose by non-invasive blood pressure monitoring; type: organism-based; details: in vivo, dose 0.172 µmol/kg
How it was run: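 Healthy rats given a single sc dose of 0.172 µmol/kg in aqueous solution, with saline as control. Tail-artery blood pressure measured non-invasively at 0, 1, 3 and 6 h.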

[9] = test system: Staphylococcus aureus; test: Antibiofilm activity against Staphylococcus aureus ATCC 6538 assessed as dispersion of formed biofilms at 100 uM incubated for 12 hrs by scanning electron microscopy; type: functional, organism-based
How it was run: (§4)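 Bacteria (10⁸ cfu/mL) grown on silicon slices in TSB for 24 h. Medium was removed and slices washed 3× with saline. Slices were then incubated 12 h in TSB containing test compound at 100 µM, or TSB alone. Slices were gold-sputtered and imaged by cold field emission SEM.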

[10] = test system: Staphylococcus aureus; test: Antibiofilm activity against Staphylococcus aureus ATCC 6538 assessed as decrease in living bacterial cells in biofilm on bottom of confocal dish at 100 uM incubated for 12 hrs by live-cell fluorescence staining assay; type: functional
How it was run: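 S. aureus (10⁸ cfu/mL, 2 mL) cultured one day at 37 °C, 5% CO₂ in confocal dishes, then washed 3× with saline. TSB with compound at 100 µM was added for 12 h. The dish was washed and live-cell fluorescence stained for 15 min. Bottom biofilm was imaged by 3D confocal microscopy.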

[11] = test system: Staphylococcus aureus; test: Antimicrobial activity against Staphylococcus aureus ATCC 6538 incubated for 20 hrs by microdilution assay; type: functional
[12] = test system: Staphylococcus aureus; test: Antibiofilm activity against Staphylococcus aureus ATCC 6538 infected in mouse assessed as reduction in bacterial inflammation in vicinity tissues of implanted site at 0.25 umol/kg, sc administered every 12 hrs for 3 days by H and E staining based assay; type: functional, organism-based; details: dose 0.25 µmol/kg
How it was run: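 Mouse PDMS-implant S. aureus biofilm model dosed 0.25 µmol/kg sc in 5% DMSO/saline every 12 h for 3 days. Muscle tissue near the implant site was fixed 24 h, paraffin-embedded, sectioned and H&E stained to assess bacterial spread.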

[13] = test system: Staphylococcus aureus; test: Induction of NO release in Staphylococcus aureus ATCC 6538 at 10 uM incubated for 4 hrs by Griess assay; type: functional, organism-based; how it was run: as §3
[14] = test system: Staphylococcus aureus; test: Antibiofilm activity against Staphylococcus aureus ATCC 6538 infected in mouse assessed as reduction in skin ulceration near implanted site at 0.25 umol/kg, sc administered every 12 hrs for 3 days; type: functional, organism-based; details: dose 0.25 µmol/kg
How it was run: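 Mouse PDMS-implant S. aureus biofilm model (biofilm-coated slices placed subcutaneously in the back). Dosing was 0.25 µmol/kg sc in 5% DMSO/saline every 12 h for 3 days. Skin at the implant site was photographed every 12 h after implantation for ulceration.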

[15] = test system: Cell membrane; test: Induction of cell membrane rupture in Escherichia coli […] ATCC 8099 at 200 uM incubated for 60 mins by scanning electron microscopy; type: subcellular; how it was run: as §2
[16] = test system: Staphylococcus aureus; test: Antibiofilm activity against Staphylococcus aureus ATCC 6538 infected in mouse assessed as reduction in bacterial infection by measuring colony counts at 0.25 umol/kg, sc administered every 12 hrs for 3 days co-treated with 0.25 umol/kg NO scavenger PTIO by plate colony counting assay (reference value: 6.40 +/- 0.28); type: functional; details: dose 0.25 µmol/kg
[17] = test system: Erythrocyte; test: Induction of hemolysis in mouse erythrocytes incubated for 3 hrs; type: cell-based
How it was run: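 2% erythrocyte suspension from mouse blood, mixed with sample in 0.9% NaCl. Controls were saline (negative) and water (positive). Incubated 3 h at 37 °C, 5% CO₂; hemolysis degree calculated by standard curve. Dose-dependent series; HC₅₀ derived.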

[18] = test system: Staphylococcus aureus; test: Antibiofilm activity against Staphylococcus aureus ATCC 6538 assessed as inhibition of continuous biofilm growth at 100 uM measured every 15 mins for 9 hrs by biofilm dynamic detection assay; type: functional, organism-based
How it was run: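 S. aureus (10⁸ cfu/mL in TSB) grown one day at 37 °C, 5% CO₂ on a real-time impedance cell analyzer to form biofilm. After saline washes (3×), medium containing compound at 100 µM was added. Biofilm index was recorded every 15 min for 9 h, blank-subtracted and normalized (lowest point 0, highest 1).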

[19] = test system: Escherichia coli; test: Antibiofilm activity against Escherichia coli ATCC 8099 assessed as dispersion of formed biofilms at 100 uM incubated for 12 hrs by scanning electron microscopy; type: functional, organism-based; how it was run: as §4
[20] = test system: Escherichia coli; test: Antimicrobial activity against Escherichia coli ATCC 8099 incubated for 20 hrs by microdilution assay; type: functional
[21] = test system: Staphylococcus aureus; test: Induction of NO release in CDNB-pretreated Staphylococcus aureus ATCC 6538 at 10 uM incubated for 4 hrs by Griess assay; type: functional, organism-based
How it was run: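 S. aureus (10⁸ cfu/mL in saline) pretreated with 100 µM CDNB for 0.5 h at 37 °C, then pelleted. Cells were incubated with compound at 10 µM in saline for 4 h. After lysis, nitrite was quantified by Griess reagent at 540 nm against a NaNO₂ standard curve.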

[22] = test system: Escherichia coli; test: Antibiofilm activity against Escherichia coli ATCC 8099 assessed as inhibition of biofilm formation at 100 uM incubated for 12 hrs by crystal violet staining assay relative to control; type: functional; how it was run: as §1
[23] = test system: Staphylococcus aureus; test: Antibacterial activity against Staphylococcus aureus ATCC 6538 assessed as killing of living planktonic bacterial cells in supernatant at 100 uM incubated for 12 hrs by OD measurement
[24] = test system: Cell membrane; test: Induction of cell membrane rupture in Escherichia coli ATCC 8099 assessed as induction of cell content spillage at 200 uM incubated for 60 mins by scanning electron microscopy; how it was run: as §2
[25] = test system: Staphylococcus aureus; test: Antibiofilm activity against Staphylococcus aureus ATCC 6538 assessed as inhibition of continuous biofilm growth at 100 uM incubated for 1-2 hrs by biofilm dynamic detection assay; type: functional, organism-based; details: time hrs 1-2
How it was run: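 S. aureus biofilm grown 24 h at 37 °C, 5% CO₂ from 10⁸ cfu/mL in TSB while impedance was recorded in real time (xCELLigence RTCA). Supernatant removed, saline-washed three times, then compound added at 100 µM in TSB. Biofilm index read every 15 min for 9 h, blank subtracted and normalised 0–1, compared with TSB control.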

Row | Compound | inhibition at 100 µM [1] [%] | inhibition [2] | Activity [4] | inhibition [5] | Activity [7] [log10CFU] | Activity [9] | MIC [11] [µM] | inhibition [12] | Activity [13] | inhibition [18] | Activity [19] | MIC [20] [µM] | inhibition at 100 µM [22] [%] | Activity [23] | inhibition [25] | inhibition [10] | also measured
1 | CC[C@H](C)[C@H](NC(=O)[C@H](CCCCN)NC(=O)[C@H](CC(C)C)NC(=O)[C@H](C)NC(=O)CNC(=O)[C@H](CC(N)=O)NC(=O)[C@H](CC(C)C)NC(=O)[C@@H](NC(=O)[C@H](CCCCN)NC(=O)[C@H](CCCCN)NC(=O)[C@H](Cc1c[nH]c2ccccc12)NC(=O)[C@H](Cc1ccccc1)NC(=O)[C@H](CCCCN)NC(=O)[C@H](CCCNC(=N)N)NC(=O)[C@H](CCCNC(=N)N)NC(=O)[C@@H](NC(=O)Cn1cc(CCCC(=O)N[C@@H](Cc2ccc(Oc3no[n+]([O-])c3S(=O)(=O)c3ccccc3)cc2)C(=O)OC)nn1)[C@@H](C)O)C(C)C)C(=O)N[C@@H](C)C(=O)N1CCC[C@H]1C(=O)N[C@@H](Cc1ccccc1)C(=O)N[C@@H](CC(C)C)C(=O)N[C@@H](CC(C)C)C(=O)NCC(=O)O (X1-TRRKFWKKVLNGALKIAPFLLG-OH) | 64.1 | inactive | Active | inactive | 4.54 | Active | > 50 | Active | Active | Active | Active | > 50 | 80.9 | Active |  |  | Activity [3]: Active; Activity [6]: Active; Activity [8]: Non-Toxic; inhibition at 100 µM [10]: 100%; Activity [14]: Active; Activity [15]: Active; Activity [16]: 5.92 log10CFU; IC50 [17]: > 380 µM; Activity [21]: inactive; Activity [24]: Active
2 | CC(=O)OCC1=C(C(=O)O)N2C(=O)[C@@H](NC(=O)CCC[C@@H](N)C(=O)O)[C@H]2SC1 [CEPHALOSPORIN C] |  |  |  |  | 4.97 |  |  | Active |  |  |  |  |  |  | Active | inactive | 
3 | COC(=O)[C@@H](N)Cc1ccc(Oc2no[n+]([O-])c2S(=O)(=O)c2ccccc2)cc1 | 44.4 | inactive | Active | inactive | 4.91 | Active | > 50 |  | Active | inactive | Active | > 50 | 81.2 | inactive |  | Active | 
4 | H-TRRKFWKKVLNGALKIAPFLLG-OH |  |  |  |  | 5.4 | inactive | > 50 | Active |  |  | inactive | > 50 |  |  | Active | Active | inhibition [1]: inactive; inhibition [22]: inactive
